Assay: Toxicity liver stage against HepG2, at 10uM
Type: cell-based
Set-up: test concentration 10 uM, cell line HepG2-A16-CD81EGFP
Conditions: human, HepG2-A16-CD81EGFP cells; read-out: INHIBITION
Procedure, shortened: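 Uninfected HepG2-A16-CD81EGFP cells, 3 × 10^3 per well, 1536-well, plated on prespotted compound at 10 μM final, parasite-free screening media added to match infected plates; puromycin 10 μM positive, DMSO 0.5% negative; run in parallel with 48 h PbLuc assay at 37 °C, 5% CO2; viability by CellTiter-Glo luminescence, normalized to controls.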

CC(NC(=O)c1cccc(CCC(C)(C)O)c1)c1nnc(N)s1 (configuration not stated)
cytotoxicity at 10 µM: 1.16%

O=C(N[C@@H]1CN(Cc2ccco2)[C@@H]2CCCO[C@@H]21)c1cscn1
cytotoxicity at 10 µM: -105%

COC(=O)c1ccc(Cn2nc(C)cc2C)c(OC)c1
cytotoxicity at 10 µM: 10.7%

Cc1ccc(N2CCN(C(=O)C3CN(C)C(=O)N3)CC2=O)cc1 (configuration not stated)
cytotoxicity at 10 µM: -2.61%

COc1ccc(CC(C)(O)CNC(=O)Cc2cccs2)cc1 (configuration not stated)
cytotoxicity at 10 µM: 14.7%

Cc1cnc2n(c1=O)C(CC(=O)NCc1cccnc1)CS2 (configuration not stated)
cytotoxicity at 10 µM: 4.22%

CCOCc1cccc(S(=O)(=O)Nc2ccn(CC)n2)c1
cytotoxicity at 10 µM: 4.84%

CC(=O)N1CCCN(Cc2ccon2)c2ccccc21
cytotoxicity at 10 µM: 0.616%

Cc1csc(C2(NC(=O)NCCN3CCOCC3)CCC2)n1
cytotoxicity at 10 µM: -0.746%

O=C1CCC2(CCCN(C(=O)c3ccccn3)CC2)N1 (configuration not stated)
cytotoxicity at 10 µM: -2.51%

CC(=O)N1CCC2(CC1)CN(C(=O)[C@@H]1CSCN1)c1ccc(Cl)cc12
cytotoxicity at 10 µM: -1.91%

CN1CC(Oc2ccc(Cl)cc2)=NC(SCC(=O)c2ccccc2)=N1
cytotoxicity at 10 µM: -0.731%

CC(C)(C)c1n[nH]c(C2CN(Cc3ncc[nH]3)CCO2)n1 (configuration not stated)
cytotoxicity at 10 µM: 3.01%

CC(O)CN1CCN(C(=O)CCOc2ccccc2F)CC1 (configuration not stated)
cytotoxicity at 10 µM: 3.66%

CCc1nc(C)c(C(=O)NCCN2CCCC2)s1
cytotoxicity at 10 µM: 1.94%

CCNc1cc2c(nn1)CCN(C(=O)c1cccnc1N(C)C)C2
cytotoxicity at 10 µM: -13.4%

CC(C)CC(=O)N1CCN(C(=O)N(C)C)CC2(CC(=O)N(C)C2)C1 (configuration not stated)
cytotoxicity at 10 µM: -20.3%

O=C(Cn1cc(-n2cccc2)cn1)NCC(F)(F)F
cytotoxicity at 10 µM: 16%

Cc1nnc(CN2CCC3(CCC(=O)N(C4CCC(O)CC4)C3)CC2)o1 (configuration not stated)
cytotoxicity at 10 µM: -8.23%

CCOc1cc(C(=O)n2cc(C)cn2)cc(OCC)c1OCC
cytotoxicity at 10 µM: 8.29%

CNC(=O)Cc1ccc(-n2ccnc2-c2cccc(C(=O)O)c2)cc1
cytotoxicity at 10 µM: -7.9%

NC(=O)c1cc(C2CCCN(C(=O)CCc3ccsc3)C2)n[nH]1 (configuration not stated)
cytotoxicity at 10 µM: -5.79%

Cn1cnc(S(=O)(=O)N2CCCc3cc(F)cc(F)c32)c1Cl
cytotoxicity at 10 µM: -0.767%

Cc1nn(C)c(Cl)c1C1CCCN1C(=O)c1ccoc1C (configuration not stated)
cytotoxicity at 10 µM: -8.18%

CC(=O)Nc1cnc(-n2ccnc2)nc1
cytotoxicity at 10 µM: -1.25%

CN1CC2(CCN(C(=O)c3ccc4nonc4c3)CC2)CC1=O
cytotoxicity at 10 µM: 0.873%

CCC(C)N(Cc1ccncc1)Cc1ccc(-n2cccn2)cc1 (configuration not stated)
cytotoxicity at 10 µM: -48.3%

Cc1ncccc1C(=O)NCC(C)Oc1ccc(F)cc1 (configuration not stated)
cytotoxicity at 10 µM: -4.08%

COc1ccc(-n2cc(CCO)cn2)cc1C
cytotoxicity at 10 µM: -12.4%

COCc1nc(C2CCN(Cc3ncc[nH]3)CC2)no1
cytotoxicity at 10 µM: -23.1%

Cc1nn(C)c(C)c1C1COCCN1C(=O)c1cnc(N)c(Cl)c1 (configuration not stated)
cytotoxicity at 10 µM: -8.21%

COC[C@@]12CCO[C@@H]1CCN(C(=O)COc1ccc(C)cc1)C2
cytotoxicity at 10 µM: 1.39%

CCOc1c(Br)cc(CNCCc2nnc3n2CCCCC3)cc1OC
cytotoxicity at 10 µM: -59.6%

O=C(CCc1nccs1)N1CCN(c2ncccn2)CC1
cytotoxicity at 10 µM: -0.313%

CN1CCOCC12CCN(c1ccc(C#N)cc1)CC2
cytotoxicity at 10 µM: -4.23%

O=C(c1ccc[nH]1)N1Cc2nccn2CC(Cn2ncccc2=O)C1 (configuration not stated)
cytotoxicity at 10 µM: 3.66%

Cn1cccc1C(=O)N1CC[C@H]2[C@H]1CCN2CC1CC1
cytotoxicity at 10 µM: -3.86%

COCCN1CCC1c1cc(N)nc(C)n1 (configuration not stated)
cytotoxicity at 10 µM: 7.75%

Cc1ccc(C(=O)NCc2ccnc(N(C)C)c2)c(C)c1
cytotoxicity at 10 µM: -11.1%

CN(Cc1ccncc1)C1COC2(CCN(Cc3ccsc3)CC2)C1 (configuration not stated)
cytotoxicity at 10 µM: -91.8%

O=C(CC1CNCCO1)N1CCC(c2cc(N3CCCC3)ncn2)CC1 (configuration not stated)
cytotoxicity at 10 µM: 5.81%

O=C(CC(F)(F)F)N1C[C@H]2CCN[C@H]2C1
cytotoxicity at 10 µM: 2.95%

O=C(c1ccnnc1)N1C[C@H](OCc2ccccn2)[C@H]2COC[C@H]21
cytotoxicity at 10 µM: -7.52%

Cn1cc(CN2CCC3(CC2)CC(=O)Nc2ccccc23)cn1
cytotoxicity at 10 µM: 8.49%

CN1CCCC2(CCN(c3cccc(C#N)n3)C2)C1=O (configuration not stated)
cytotoxicity at 10 µM: 3.61%

COCCC(=O)N1CCC2(CC1)CN(C(C)=O)Cc1ccccc1O2
cytotoxicity at 10 µM: 0.245%

Cc1cccc(C(=O)N2CCN(S(C)(=O)=O)[C@@H]3CS(=O)(=O)C[C@@H]32)n1
cytotoxicity at 10 µM: 4.01%

CN1CCC2(CCN(CC3CCOCC3)CC2)C1=O
cytotoxicity at 10 µM: 6.77%

COc1ccc(CNC(C)Cn2cccn2)cc1OC (configuration not stated)
cytotoxicity at 10 µM: -0.966%

COCCNC(=O)NCc1cc(-c2cccs2)n(C2CCCC2)n1
cytotoxicity at 10 µM: -10.5%

N#Cc1cccc(CNC(=O)Nc2cccnc2N2CCCC2)c1
cytotoxicity at 10 µM: -15.5%

COc1ccc(C)cc1-n1cnnc1CC1CCNCC1
cytotoxicity at 10 µM: -11.4%

CCCn1ncc(CN2C[C@@H]3CCCN3C[C@@H]2Cc2ccccc2)c1C
cytotoxicity at 10 µM: -8.16%

Cc1ccc(S(=O)(=O)N2CCC(N3CCCCC3)CC2)cc1C
cytotoxicity at 10 µM: 8.95%

COCCN(C)C(=O)NCCc1coc(-c2ccc(C)cc2)n1
cytotoxicity at 10 µM: 8.13%

Cc1ccc(C)c(CS(=O)(=O)Cc2ccn(C)c(=O)c2)c1
cytotoxicity at 10 µM: 13.8%

Cc1cccc(-c2noc(CN3CCCCC3Cn3cncn3)n2)c1 (configuration not stated)
cytotoxicity at 10 µM: -4.32%

CN(C)C(=O)CS(=O)(=O)Cc1ccn(-c2cccc(F)c2)n1
cytotoxicity at 10 µM: 3.03%

CN(C)c1cc(C2CCCN2Cc2ccccc2OCC(=O)O)ccn1 (configuration not stated)
cytotoxicity at 10 µM: -3.8%

CCC1CN(C(=O)c2ccccc2N2CCCC2)CCN1C(C)C (configuration not stated)
cytotoxicity at 10 µM: -9.78%

COCC[C@]1(O)CCN(Cc2nc(C)cs2)C[C@H]1C
cytotoxicity at 10 µM: 10.5%

CCC(C)NS(=O)(=O)Cc1cccc(NC(=O)c2ccc[nH]2)c1 (configuration not stated)
cytotoxicity at 10 µM: 15.5%

CC(C)(O)CCc1cccc(C(=O)NCc2cnn3cccnc23)c1
cytotoxicity at 10 µM: -44.8%

Cc1ccc(OCCCNC(=O)C(C)Sc2nncn2C)cc1 (configuration not stated)
cytotoxicity at 10 µM: -45%

Cn1cc(Cl)cc1C(=O)N1CCCN(Cc2ccccc2)CC1
cytotoxicity at 10 µM: -5.19%

COc1c(CNCc2ccc(C(=O)N(C)C)cc2)c(C)nn1C
cytotoxicity at 10 µM: 1.64%

COCCn1cc(NC(=O)N(CCC(N)=O)Cc2ccccc2)cn1
cytotoxicity at 10 µM: -4.72%

Cn1cnc(S(=O)(=O)NCCN2CCCCCC2)c1Cl
cytotoxicity at 10 µM: -17.2%

Cc1cc(F)c2c(c1)CCCN2C(=O)c1cncc(Br)c1
cytotoxicity at 10 µM: 1.25%

COc1ccc(C[C@H]2CN(Cc3ccoc3)CC[C@H]2OC)cc1
cytotoxicity at 10 µM: 8.44%

CC(C)c1cc2c(s1)NC(c1ccccc1)NC2=O (configuration not stated)
cytotoxicity at 10 µM: 8.82%

COc1ccc(C(=O)NS(=O)(=O)c2cncc(Br)c2)cc1OC
cytotoxicity at 10 µM: 4.36%

CN1CCN(C(=O)c2occc2CN2C(=O)Cc3ccccc32)CC1
cytotoxicity at 10 µM: -1.89%

COc1cc(C)nc(N2CCN(C(=O)c3ccc[nH]3)CC2)n1
cytotoxicity at 10 µM: -5.11%

NC(=O)CN1CCC(c2cncc(-c3cccc(Cl)c3)n2)CC1
cytotoxicity at 10 µM: -26.4%

O=C(CCC1CCN(C2CSCCSC2)CC1)NCC1CCCO1 (configuration not stated)
cytotoxicity at 10 µM: 6.5%

O=C(Nc1cc(-c2ccccn2)no1)C1CC1
cytotoxicity at 10 µM: -5.34%

CC(C)c1cc(-c2cnn(C)c2C2CC2)c(C#N)c(N)n1
cytotoxicity at 10 µM: 28.5%

CCCNS(=O)(=O)c1cc2c3c(c1)c(C)cc(=O)n3CCC2
cytotoxicity at 10 µM: 3.94%

CN(C)C(=O)CNC(CC(F)(F)F)c1ccc(Cl)cc1 (configuration not stated)
cytotoxicity at 10 µM: -3.53%

Cc1noc(C(C)NC(=O)[C@@H](C)NC(=O)OC(C)(C)C)n1 (some centres not stated)
cytotoxicity at 10 µM: 5.81%

CC(C)c1nccn1C1CCCN(C(=O)c2ccnc(N(C)C)c2)C1 (configuration not stated)
cytotoxicity at 10 µM: 5.1%

CCC(O)CN1CCN(C(=O)Cc2cc(Cl)ccc2OC)CC1 (configuration not stated)
cytotoxicity at 10 µM: -10.4%

COc1ccccc1N1CCC(CNS(=O)(=O)c2cccs2)C1 (configuration not stated)
cytotoxicity at 10 µM: 5.66%

O=C(NCCn1cccc1)C1CCCN(C2CCCC2)C1 (configuration not stated)
cytotoxicity at 10 µM: 0.301%

Cc1nn(C)c(N(C)C)c1CNCc1cccc(Cn2cccn2)c1
cytotoxicity at 10 µM: 1.88%

Cc1oc(C(=O)O)cc1S(=O)(=O)Nc1ccc(Cl)c(Cl)c1
cytotoxicity at 10 µM: -0.532%

O=C1CN(C(=O)c2cccc(C(F)(F)F)c2)CC(O)CN1CC1CC1 (configuration not stated)
cytotoxicity at 10 µM: -4.65%

COCc1cc(O)nc(C2CCCN(Cc3ccc(OC)cc3)C2)n1 (configuration not stated)
cytotoxicity at 10 µM: -1.25%

CCc1n[nH]c(C2CN(C(=O)c3ccnc(C4CC4)n3)CCO2)n1 (configuration not stated)
cytotoxicity at 10 µM: 2.4%

Cc1nccn1C1CCCN(C(=O)c2cnn(C)c2C2CC2)C1 (configuration not stated)
cytotoxicity at 10 µM: -5.92%

O=c1c(=CS(=O)(=O)Nc2ccc(Cl)cc2)[nH]c(=O)n2cccc12
cytotoxicity at 10 µM: -7.67%

CN(C)C(=O)c1cn[nH]c1C1(C)CCCN(Cc2ccccn2)C1 (configuration not stated)
cytotoxicity at 10 µM: 4.68%

CCN(Cc1nccn1C)C(=O)c1ccc(NCc2ccc(C)o2)nc1
cytotoxicity at 10 µM: 9.78%

CCNC(=O)NC(=O)C(C)N1CCCc2cc(OC)ccc2C1 (configuration not stated)
cytotoxicity at 10 µM: 9.86%

CC(O)CN1CCC(CNCc2cccc(Br)c2)CC1 (configuration not stated)
cytotoxicity at 10 µM: -12.1%

Cc1cc(CNC(=O)C2CCCN2C(=O)OC(C)(C)C)no1 (configuration not stated)
cytotoxicity at 10 µM: -4.12%

Cc1nc(CN2CCCC(NCc3sccc3C)C2)no1 (configuration not stated)
cytotoxicity at 10 µM: -2.85%

CN1CCCCC[C@@H]2[C@@H]1[C@H](c1ccccc1)CN2C(=O)c1cccnc1
cytotoxicity at 10 µM: -24.4%

c1cc(C2CCCN2CC2CC2)n[nH]1 (configuration not stated)
cytotoxicity at 10 µM: -1.75%

Cc1nnc(C(C)NCC2(c3c(F)cccc3F)CCCC2)o1 (configuration not stated)
cytotoxicity at 10 µM: 0.511%

Cc1nc(N2C[C@@H](CN3CCCCC3)[C@@H](CO)C2)c2sccc2n1
cytotoxicity at 10 µM: -5.12%

CC(=O)NS(=O)(=O)c1ccc(F)c(C(F)(F)F)c1
cytotoxicity at 10 µM: -4.73%

COCCN(Cc1ccoc1)C(=O)c1ccccn1
cytotoxicity at 10 µM: 9.24%

Cc1ccccc1-c1cc(NC(=O)Cn2ccccc2=O)n(C)n1
cytotoxicity at 10 µM: 3.8%

Cc1cccc(CN2CC3(CCN(C(N)=O)CC3)OCC2=O)n1
cytotoxicity at 10 µM: 2.17%

CC(=O)c1c(O)n(C)c2ccc(C)cc12
cytotoxicity at 10 µM: 8.58%

CCS(=O)(=O)N1CCC(NC(=O)c2cc3ccccc3cc2O)CC1
cytotoxicity at 10 µM: -2.1%

CCn1nc2c(cc1=O)CN(CCCN1CCCC1=O)CC2
cytotoxicity at 10 µM: -13.9%

CN(Cc1ccc(C(=O)O)cc1)C(=O)c1sccc1OC(F)F
cytotoxicity at 10 µM: -6.59%

O=S(=O)(c1cccs1)N1CCCCC1c1ccn[nH]1 (configuration not stated)
cytotoxicity at 10 µM: -3%

CN1CCCN(c2nccc(-c3c[nH]c4ccc(Br)cc34)n2)CC1
cytotoxicity at 10 µM: -9.99%
